# Dynein transport = blocks dynein driven cargo transport along microtubules | hit rate 0.47% among 220,000 | z-score, hits read low | AID 1381 | 3617.4 mouse cells, GR-EGFP nuclear translocation imaging; test concentration mostly 20 µM; stimulated with dexamethasone, 1 µM; hits give low values;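 active = plate z-score of nuclear minus cytoplasmic receptor signal below a set negative limit, without overly bright fluorescence or cell loss, cut at about -3.5 in these data, passing the limit was not always enough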;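 also: z-score of nuclear minus cytoplasmic ring GR-EGFP intensity difference per well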
#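 Medium: Induction medium lacking tetracycline, stripped serum | Probe or stimulus: 1.0 µM final dexamethasone stimulus | Schedule: 48 h induction, then 1 h compound, then 30 min agonist, 37 °C | Signal: Automated 10x imaging of fixed Hoechst-stained cells | Evaluation: Per-cell GR-EGFP intensity, nucleus versus surrounding cytoplasmic ring, well-averaged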
# Autophagy mod = autophagy modulation, high-content screen; calls only at 10 µM (by protocol); hit rate 0.98% among 190,000; MEF GFP-LC3 puncta imaging; test concentration mostly 10 µM;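 active = percentage of spot-positive cells more than 3 SD above its plate mean, without a fluorescence outlier flag or 80% toxicity; inconclusive = no clear call, values can overlap the other calls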
# Insulin prom up = MIN6 insulin promoter up-regulation. MIN6 insulin promoter-GFP reporter, high-content imaging; hits give high values. z-score at 5 µM. hit rate 0.3% among 190,000. AID 1625;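 active = z-score above 3 at 5 µM with at least 500 cells counted in the well; inconclusive = wells under 500 cells, flagged as cytotoxic or low count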
# MT stabilize HCS = stabilizes microtubules in HeLa cells; HeLa tubulin immunostaining HCS, 24 h; share of cells brighter than vehicle mean+2SD; % tubulin-high responders, % at 10 µM; hit rate 0.83% among 200,000; AID 2205;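 active = plate Z-score above 3 for both tubulin-high and condensed-nucleus cell shares, with cell loss under 80%, at 10 µM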;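 also: anti alpha tubulin signal scored within the nucleus-defined area of each cell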
# bCat nuc transl = modulators of beta-catenin nuclear translocation; HeLa beta-catenin nuclear translocation, immunofluorescence imaging; nuclear translocation activity, % at 5 µM; hit rate 0.3% among 190,000;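 active = nuclear translocation activity above 50% at 5 µM, with a well cell count of 50 or more; inconclusive = wells under 50 cells across six images, flagged as toxic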;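 also: per-cell ratio of nuclear to cytoplasmic median beta-catenin stain intensity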
#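 Test system: human HeLa cell line; Doses: 5 µM primary, 0.02–20 µM confirmation; Incubation: 24 h compound exposure, 37°C; Detection: beta-catenin immunofluorescence imaging with DAPI; Read-out: beta-catenin nuclear/cytoplasmic ratio, % activation.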
# Numbers stand for hits; - = inactive; ? = inconclusive; . = no result given; + = active, no number. Hits are enriched below; roughly 2.3% of the tested compounds scored in any of these assays.
SMILES,Dynein transport,Autophagy mod,Insulin prom up,MT stabilize HCS,bCat nuc transl
Cc1cc(N2CCCC2)ccc1/C=C1/C(=O)N(C)C(=S)N1C,-,-,.,25.4,-
CC(=O)Nc1cccc(NC(=O)CSc2ccc(-c3cccnc3)nn2)c1,-,+,-,-,-
Cc1ccc(NC(=O)Cn2nc(C)c(S(=O)(=O)N(C)C)c2C)cc1,-,-,-,-,-
COc1c(Cl)cnn(-c2ccc(Cl)c(Cl)c2)c1=O,-,-,-,-,-
CCN(CC(=O)Nc1ccccc1-c1ccccc1)Cc1nc2ccccc2c(=O)[nH]1,-,-,-,25,-
Cc1ccc(-n2cc(-c3ccccc3)c3c(N4CCOCC4)ncnc32)cc1,-,+,-,-,-
Cc1ccnc(NC(c2cccnc2)c2ccc3cccnc3c2O)c1 (centres undefined),-,-,-,-,-
CCN(CC)c1ccc(/C=N/N=C(c2ccccc2)c2ccccc2)c(O)c1,-,+,-,-,-
COC(=O)Cn1c(=N)n(CCN2CCCCC2)c2ccccc21,-,-,-,-,-
O=C(NC12CC3CC(CC(C3)C1)C2)c1cc([N+](=O)[O-])ccc1N1CCOCC1,-,-,-,-,-
Cc1cc(C)c2oc(-c3ccc(Cl)c(NC(=O)c4ccc(C#N)cc4F)c3)nc2c1,-,+,-,-,-
O=C(c1nn2c(C(F)(F)F)cc(-c3ccco3)nc2c1Br)N1CCCc2ccccc21,-,-,-,63,-
O=C(COc1ccccc1N1C(=O)C2C3C=CC(C3)C2C1=O)c1ccccc1 (centres undefined),-,.,-,.,-
CCOP(=O)(OCC)C(Nc1ccccc1)c1ccccc1C(F)(F)F (centres undefined),-,.,-,.,-
O=C(CSc1nnc(CCc2nc3ccccc3[nH]2)n1-c1ccccc1)NCc1ccccc1,-,-,.,-,-
CCN(CC)S(=O)(=O)c1cccc(NC(=O)COC(=O)C2CC3C=CC2C3)c1 (centres undefined),-,-,-,-,-
O=C(Cc1cccs1)N1CCN=C1SCc1ccccc1F,-,+,-,-,-
Cc1ccc(O)c(CCc2ccc(O)cc2)n1,-,-,-,-,-
CCOc1ccc(-n2c(SCC(=O)NC(C)CC)nc3n[nH]c(C)c3c2=N)cc1 (centres undefined),-,-,3,-,-
Nc1nnc(-c2cc3ccccc3oc2=O)s1,-,-,-,-,-
CN(Cc1cccs1)C(=O)Cn1cnc2ccccc2c1=O,-,+,.,-,-
O=C1CC(c2cccc(Cl)c2)Cc2nc(N3CCN(c4ccccc4)CC3)ncc21 (centres undefined),-,-,-,-,-
COc1ccc(CN2C(=O)c3ccccc3C2C(=O)NCc2cccnc2)c(OC)c1 (centres undefined),-,+,-,-,-
CCCN1C(=O)/C(=C/c2ccc(N3CCOCC3)cc2)NC1=S,-,-,.,-,-
COc1ccccc1C(=O)N=Nc1c(O)[nH]c2ccc([N+](=O)[O-])cc12,-,+,-,-,-
SMILES,Dynein transport,Autophagy mod,Insulin prom up,MT stabilize HCS,bCat nuc transl
Cc1cc(NC(=O)CSc2nc(-c3cccs3)cc(C(F)(F)F)n2)no1,-,-,-,-,-
CN1c2ccccc2C(C)(C)[C@]12C=Cc1cc(O)ccc1O2,-,-,-,31,-
Cc1cc(C)nc(SCc2ccc(C(=O)N/N=C/C3CCCCC3)cc2)n1,-,+,-,-,-
COc1ccc(OC)c(C2C=C(c3ccc(C)c(C)c3)Nc3nnnn32)c1 (centres undefined),.,.,-,.,-
C=CCn1c(SCC(=O)Nc2ccccc2OC)nnc1-c1ccccn1,-,-,.,24.3,-
CC(=O)N1CSCC1C(=O)NNS(=O)(=O)c1ccccc1 (centres undefined),-,.,-,.,-
Cc1ccc([N+](=O)[O-])cc1N,-,-,-,-,-
CCc1ccc2[nH]c(=O)c(CN(CCN(CC)CC)C(=O)Nc3ccccc3OC)cc2c1,-,+,-,-,-
Clc1ccc(C2=Nn3c(nnc3-c3n[nH]c4c3CCC4)SC2)cc1,-,+,-,32,-
Cc1ccc(-n2c(N)c(-c3nc4ccccc4n3C)sc2=S)cc1,-,-,-,-,-
COc1ccc(S(=O)(=O)N2CCCCCC2)cc1N,-,-,-,-,-
Cc1cc(C)cc(NS(=O)(=O)c2cnc(Cl)c(Cl)c2)c1,-,-,-,-,-
O=C(Nc1ccc(N2CCCCC2)cc1)c1cc([N+](=O)[O-])cc([N+](=O)[O-])c1,-,+,-,-,-
CCCCNc1ncnc2c1cnn2-c1ccccc1,-,-,.,32,77
Cc1ccc(-c2csc(NC(=O)CSc3nc4ccccc4c(=O)n3CCCN(C)C)n2)cc1,-,+,-,-,-
CC(=O)c1ccc(Nc2cc(C)nc3c(C)cccc23)cc1,-,-,-,18,67
CCN(CC(=O)Nc1ccccc1OC)CC(=O)Nc1ccccc1-c1ccccc1,-,-,-,20,-
COc1cc(CNCCO)cc(Br)c1OCc1ccccc1Cl,-,-,-,-,-
Cc1ccc(NC(=O)c2ccc(NCCc3ccccc3)c([N+](=O)[O-])c2)cc1F,-,+,-,-,-
Cc1ccc2nc(/C(C#N)=C\c3cc(O)ccc3[N+](=O)[O-])[nH]c2c1,-,-,-,-,-
CCOC(=O)c1cc(C)n(-c2ccc(Cl)cc2)c1C,-,.,-,.,-
CCNS(=O)(=O)c1ccc(NC(=O)CC(C)c2ccccc2)cc1 (centres undefined),-,-,-,-,-
COc1ccccc1NC(=O)c1oc2ccccc2c1NC(=O)c1cc(OC)c(OC)c(OC)c1,-,+,.,36.4,.
O=C(NC(=S)Nc1cc(S(=O)(=O)N2CCOCC2)ccc1N1CCOCC1)C1CCCC1,-,-,-,-,-
CCOC(=O)/C(=C\c1ccccc1)C(=O)c1cc(C(C)=O)c(Nc2ccccc2)s1,-,+,-,-,.
SMILES,Dynein transport,Autophagy mod,Insulin prom up,MT stabilize HCS,bCat nuc transl
COc1ccc(N(C)C(=O)c2ccc3nc(-c4ccccc4)c(-c4ccccc4)nc3c2)cc1,-,-,-,25,-
COc1cc(/C=N/Nc2nc(Nc3ccccc3)nc(-n3nc(C)cc3C)n2)cc(OC)c1OC,-,+,.,-,-
CCn1c2ccccc2c2cc(Nc3cc(C)nc4ncnn34)ccc21,-,-,.,-,93.6
CCN(CC(=O)Nc1ccccc1OC)CC(=O)Nc1ccccc1C(F)(F)F,-,-,-,18,-
CCOc1ccc(NS(=O)(=O)c2cnc(Cl)c(Cl)c2)cc1,-,-,-,16,-
O=C(Cc1cccs1)N1CCN=C1SCc1ccccc1Cl,-,-,-,-,-
Cn1c(=O)c2c(ncn2CCC(=O)N/N=C/c2ccncc2)n(C)c1=O,-,.,-,.,-

# Screens: PubChem, several laboratories
